The values that follow come from ChEMBL document CHEMBL1149711, “Novel indanyl-substituted imidazo[1,2-a]pyridines as potent reversible inhibitors of the gastric H+/K+-ATPase” (Bioorg Med Chem Lett, 2007).

Broadly, the logP is a log measure of how a compound divides between an organic and an aqueous phase. A high value points to a more lipophilic compound. One may read the pKa as the pH at which an ionisable group is half protonated. Read a low pKa as a group that gives up its proton readily. A word on the logD: it is the decadic logarithm of the distribution of all forms, ionised or not, between an organic phase and buffer at a given pH. Read a high logD as a more lipophilic compound.

The first data set can be described thus: Lipophilicity, log P of the compound. The format is physicochemical. The conditions noted are these: octanol/water.
`COCCNC(=O)c1cc(N[C@H]2c3ccccc3C[C@@H]2O)c2nc(C)c(C)n2c1`: the logP amounted to 3.43.

In the case of `Cc1cccc2c1[C@H](Oc1cc(C(=O)N(C)C)cn3c(C)c(C)nc13)[C@@H](O)C2`, the logP came out at 2.59.

Compound `Cc1nc2c(N[C@H]3c4ccccc4C[C@@H]3O)cc(C(=O)N(C)C)cn2c1C` returned a logP of 2.85.

`Cc1nc2c(N[C@H]3c4ccccc4C[C@@H]3O)cc(C(N)=O)cn2c1C`: the logP was 3.11.

As for `COc1cccc2c1[C@H](Oc1cc(C(=O)N(C)C)cn3c(C)c(C)nc13)[C@@H](O)C2`, the logP amounted to 2.3.

In the case of `CNC(=O)c1cc(N[C@H]2c3ccccc3C[C@@H]2O)c2nc(C)c(C)n2c1`, the logP stood at 3.4.

In turn, `Cc1nc2c(O[C@H]3c4ccccc4C[C@@H]3O)cc(C(=O)N(C)C)cn2c1C` registered a logP of 2.2.

`CCc1cccc(C)c1CNc1cc(C(N)=O)cn2c(C)c(C)nc12` gave a logP of 4.95.

Another data set in a line: Dissociation constant, pKa of the compound. Format: physicochemical.
Settings: not given
The method, boiled down: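 Potentiometric co-solvent titration in 0.15 mol/L KCl over pH 2.0–11.0 at 25 °C. Methanol co-solvent at varying proportions; 0.5 mol/L KOH and HCl as titrants. Aqueous pKa obtained by linear extrapolation to 0% co-solvent (Yasuda–Shedlovsky plot).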
`COCCNC(=O)c1cc(N[C@H]2c3ccccc3C[C@@H]2O)c2nc(C)c(C)n2c1` registered a pKa of 6.01.

With `Cc1cccc2c1[C@H](Oc1cc(C(=O)N(C)C)cn3c(C)c(C)nc13)[C@@H](O)C2`, the pKa came to 6.22.

`Cc1nc2c(N[C@H]3c4ccccc4C[C@@H]3O)cc(C(=O)N(C)C)cn2c1C` had a pKa of 6.24.

`Cc1nc2c(N[C@H]3c4ccccc4C[C@@H]3O)cc(C(N)=O)cn2c1C` had a pKa of 5.97.

On to `COc1cccc2c1[C@H](Oc1cc(C(=O)N(C)C)cn3c(C)c(C)nc13)[C@@H](O)C2`, for which the pKa was found to be 6.27.

`CNC(=O)c1cc(N[C@H]2c3ccccc3C[C@@H]2O)c2nc(C)c(C)n2c1` returned a pKa of 5.97.

In the case of `Cc1nc2c(O[C@H]3c4ccccc4C[C@@H]3O)cc(C(=O)N(C)C)cn2c1C`, the pKa was determined as 6.21.

With `CCc1cccc(C)c1CNc1cc(C(N)=O)cn2c(C)c(C)nc12`, the pKa is 6.1.

The next data set in a line: Lipophilicity, log D at pH 7.4. The conditions noted are these: buffer. Format: physicochemical.
`COCCNC(=O)c1cc(N[C@H]2c3ccccc3C[C@@H]2O)c2nc(C)c(C)n2c1` gave a logD of 3.41.

Compound `Cc1cccc2c1[C@H](Oc1cc(C(=O)N(C)C)cn3c(C)c(C)nc13)[C@@H](O)C2` displayed a log distribution coefficient (logD) of 2.56.

Turning to `Cc1nc2c(N[C@H]3c4ccccc4C[C@@H]3O)cc(C(=O)N(C)C)cn2c1C`, the logD is 2.82.

Take `Cc1nc2c(N[C@H]3c4ccccc4C[C@@H]3O)cc(C(N)=O)cn2c1C`: the logD came to 3.09.

The compound `COc1cccc2c1[C@H](Oc1cc(C(=O)N(C)C)cn3c(C)c(C)nc13)[C@@H](O)C2` came in with a logD of 2.27.

Take `CNC(=O)c1cc(N[C@H]2c3ccccc3C[C@@H]2O)c2nc(C)c(C)n2c1`: the logD came to 3.39.

`Cc1nc2c(O[C@H]3c4ccccc4C[C@@H]3O)cc(C(=O)N(C)C)cn2c1C`: the logD amounted to 2.16.

Regarding `CCc1cccc(C)c1CNc1cc(C(N)=O)cn2c(C)c(C)nc12`, the logD was determined as 4.93.

A short description of a further data set: Inhibition of H+/K+ ATPase in hog gastric mucosa by competitive binding assay. The format is tissue-based, Sus scrofa.
Settings: not given
The method, boiled down:
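Competitive binding assay using H+/K+-ATPase prepared from hog gastric mucosa; activity reported as −log IC50.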
Turning to `COCCNC(=O)c1cc(N[C@H]2c3ccccc3C[C@@H]2O)c2nc(C)c(C)n2c1`, the “Log IC50” value was -4.7.

On to `Cc1cccc2c1[C@H](Oc1cc(C(=O)N(C)C)cn3c(C)c(C)nc13)[C@@H](O)C2`, for which the “Log IC50” value is given as -6.9.

For the compound `Cc1nc2c(N[C@H]3c4ccccc4C[C@@H]3O)cc(C(=O)N(C)C)cn2c1C`, the “Log IC50” value is reported as -6.3.

In the case of `Cc1nc2c(N[C@H]3c4ccccc4C[C@@H]3O)cc(C(N)=O)cn2c1C`, the “Log IC50” value was -4.8.

As for `COc1cccc2c1[C@H](Oc1cc(C(=O)N(C)C)cn3c(C)c(C)nc13)[C@@H](O)C2`, the “Log IC50” value is listed as -5.7.

On to `CNC(=O)c1cc(N[C@H]2c3ccccc3C[C@@H]2O)c2nc(C)c(C)n2c1`, for which the “Log IC50” value is -5.4.

As to `Cc1nc2c(O[C@H]3c4ccccc4C[C@@H]3O)cc(C(=O)N(C)C)cn2c1C`, the “Log IC50” value is recorded as -5.7.

For the compound `CCc1cccc(C)c1CNc1cc(C(N)=O)cn2c(C)c(C)nc12`, the “Log IC50” value is recorded as -6.2.
